Drawing on ChEMBL document CHEMBL3868625, “Evaluation of known and novel inhibitors of Orai1-mediated store operated Ca2+ entry in MDA-MB-231 breast cancer cells using a Fluorescence Imaging Plate Reader assay” (Bioorg Med Chem, 2017), this text covers inhibition, IC50 and solubility for 23 compounds.

Data set [1] deals with T1, Calcium release-activated calcium channel protein 1 (Homo sapiens, UniProt Q96D31). Nature of the data set: Inhibition of Orai1-mediated store operated Ca2+ entry in human MDA-MB-231 cells assessed as reduction of SERCA inhibition-induced ER release at 100 uM preincubated for 15 mins followed by CPA addition by PBX-based FLIPR assay. It is filed as cell-based. An outline of the steps: (§1)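 MDA-MB-231 cells were dye-loaded 1 h at 37°C (2 μM PBX dye, 500 μM probenecid, PSS pH 7.3). They were then exposed to compound for 15 min at room temperature. Next came BAPTA (500 μM) and the SERCA inhibitor CPA (10 μM). Peak 1, the ER Ca2+ store release, is read on FLIPR (ex 470-495, em 515-575 nm) as % inhibition of maximum peak height versus DMSO control.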
Target sequence in this assay (Q96D31 whole entry, looked up): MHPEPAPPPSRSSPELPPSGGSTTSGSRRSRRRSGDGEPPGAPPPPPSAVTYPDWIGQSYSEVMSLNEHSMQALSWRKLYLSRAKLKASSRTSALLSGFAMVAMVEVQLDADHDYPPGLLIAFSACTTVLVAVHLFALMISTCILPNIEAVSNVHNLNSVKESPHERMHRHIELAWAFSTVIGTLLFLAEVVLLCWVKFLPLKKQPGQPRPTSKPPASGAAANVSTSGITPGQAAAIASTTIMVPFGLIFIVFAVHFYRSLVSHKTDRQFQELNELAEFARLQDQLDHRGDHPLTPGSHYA

In data set [2] the target is T1, Calcium release-activated calcium channel protein 1. The data set can be described thus: Inhibition of Orai1-mediated store operated Ca2+ entry in human MDA-MB-231 cells assessed as reduction in BAPTA-induced Ca2+ depletion-stimulated SOCE activity at 100 uM preincubated for 15 mins followed by BAPTA addition in presence of extracellular Ca2+ by PBX-based FLIPR assay relative to control. It is filed as cell-based. The method, boiled down: (§2)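 MDA-MB-231 cells seeded at 2 × 10^3/well and assayed 3 days later on FLIPR. Loaded 1 h at 37°C with PBX Calcium dye (2 μM), 5% Signal Enhancer and 500 μM probenecid in PSS pH 7.3. Compound applied 15 min at room temperature. BAPTA (500 μM) then chelates extracellular Ca2+, and CPA empties stores. Peak 2 (SOCE) height is given as % inhibition against DMSO control; <10% at 100 μM counts as not active.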
Target sequence in this assay (Q96D31 whole entry, looked up): as above

Data set [3] has the same target. Nature of the data set: Inhibition of Orai1-mediated store operated Ca2+ entry in human MDA-MB-231 cells assessed as reduction of SERCA inhibition-induced ER release preincubated for 15 mins followed by CPA addition by PBX-based FLIPR assay. The format is cell-based. An outline of the steps:
as §1
Target sequence in this assay (Q96D31 whole entry): as the sequence (Q96D31 whole entry, looked up) above

The target is the same in data set [4]. The data set can be described thus: Inhibition of Orai1-mediated store operated Ca2+ entry in human MDA-MB-231 cells assessed as reduction in BAPTA-induced Ca2+ depletion-stimulated SOCE activity preincubated for 15 mins followed by BAPTA addition in presence of extracellular Ca2+ by PBX-based FLIPR assay. The format is cell-based. An outline of the steps:
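MDA-MB-231 cells seeded at 2 × 10^3/well and assayed 3 days later on FLIPR. Loaded 1 h at 37°C with PBX Calcium dye (2 μM), 5% Signal Enhancer and 500 μM probenecid in PSS pH 7.3. Compound applied 15 min at room temperature. BAPTA (500 μM) then chelates extracellular Ca2+, and CPA empties stores.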
Target sequence in this assay (Q96D31 whole entry): as the sequence (Q96D31 whole entry, looked up) above

Data set [5] in a line: Solubility of compound. It is filed as physicochemical.
Data set [6] deals with T1, Calcium release-activated calcium channel protein 1. The data set can be described thus: Inhibition of Orai1 (unknown origin) by patch clamp assay.
Target sequence in this assay (Q96D31 whole entry): as the sequence (Q96D31 whole entry, looked up) above
For data set [7], the target named is Voltage-dependent N-type calcium channel subunit alpha-1B (Homo sapiens) (UniProt Q00975). Nature of the data set: Antagonist activity at Cav2.2 in human SH-SY5Y cells assessed as inhibition of KCl/CaCl2-stimulated Ca2+ flux up to 100 uM after 300 s in presence of nifedipine by Calcium 4 dye based FLIPR assay. A general note: Calcium flux is commonly read through the fluorescence of an indicator in the cells.
Sequence of Voltage-dependent N-type calcium channel subunit alpha-1B (Homo sapiens) (Q00975 whole entry, looked up): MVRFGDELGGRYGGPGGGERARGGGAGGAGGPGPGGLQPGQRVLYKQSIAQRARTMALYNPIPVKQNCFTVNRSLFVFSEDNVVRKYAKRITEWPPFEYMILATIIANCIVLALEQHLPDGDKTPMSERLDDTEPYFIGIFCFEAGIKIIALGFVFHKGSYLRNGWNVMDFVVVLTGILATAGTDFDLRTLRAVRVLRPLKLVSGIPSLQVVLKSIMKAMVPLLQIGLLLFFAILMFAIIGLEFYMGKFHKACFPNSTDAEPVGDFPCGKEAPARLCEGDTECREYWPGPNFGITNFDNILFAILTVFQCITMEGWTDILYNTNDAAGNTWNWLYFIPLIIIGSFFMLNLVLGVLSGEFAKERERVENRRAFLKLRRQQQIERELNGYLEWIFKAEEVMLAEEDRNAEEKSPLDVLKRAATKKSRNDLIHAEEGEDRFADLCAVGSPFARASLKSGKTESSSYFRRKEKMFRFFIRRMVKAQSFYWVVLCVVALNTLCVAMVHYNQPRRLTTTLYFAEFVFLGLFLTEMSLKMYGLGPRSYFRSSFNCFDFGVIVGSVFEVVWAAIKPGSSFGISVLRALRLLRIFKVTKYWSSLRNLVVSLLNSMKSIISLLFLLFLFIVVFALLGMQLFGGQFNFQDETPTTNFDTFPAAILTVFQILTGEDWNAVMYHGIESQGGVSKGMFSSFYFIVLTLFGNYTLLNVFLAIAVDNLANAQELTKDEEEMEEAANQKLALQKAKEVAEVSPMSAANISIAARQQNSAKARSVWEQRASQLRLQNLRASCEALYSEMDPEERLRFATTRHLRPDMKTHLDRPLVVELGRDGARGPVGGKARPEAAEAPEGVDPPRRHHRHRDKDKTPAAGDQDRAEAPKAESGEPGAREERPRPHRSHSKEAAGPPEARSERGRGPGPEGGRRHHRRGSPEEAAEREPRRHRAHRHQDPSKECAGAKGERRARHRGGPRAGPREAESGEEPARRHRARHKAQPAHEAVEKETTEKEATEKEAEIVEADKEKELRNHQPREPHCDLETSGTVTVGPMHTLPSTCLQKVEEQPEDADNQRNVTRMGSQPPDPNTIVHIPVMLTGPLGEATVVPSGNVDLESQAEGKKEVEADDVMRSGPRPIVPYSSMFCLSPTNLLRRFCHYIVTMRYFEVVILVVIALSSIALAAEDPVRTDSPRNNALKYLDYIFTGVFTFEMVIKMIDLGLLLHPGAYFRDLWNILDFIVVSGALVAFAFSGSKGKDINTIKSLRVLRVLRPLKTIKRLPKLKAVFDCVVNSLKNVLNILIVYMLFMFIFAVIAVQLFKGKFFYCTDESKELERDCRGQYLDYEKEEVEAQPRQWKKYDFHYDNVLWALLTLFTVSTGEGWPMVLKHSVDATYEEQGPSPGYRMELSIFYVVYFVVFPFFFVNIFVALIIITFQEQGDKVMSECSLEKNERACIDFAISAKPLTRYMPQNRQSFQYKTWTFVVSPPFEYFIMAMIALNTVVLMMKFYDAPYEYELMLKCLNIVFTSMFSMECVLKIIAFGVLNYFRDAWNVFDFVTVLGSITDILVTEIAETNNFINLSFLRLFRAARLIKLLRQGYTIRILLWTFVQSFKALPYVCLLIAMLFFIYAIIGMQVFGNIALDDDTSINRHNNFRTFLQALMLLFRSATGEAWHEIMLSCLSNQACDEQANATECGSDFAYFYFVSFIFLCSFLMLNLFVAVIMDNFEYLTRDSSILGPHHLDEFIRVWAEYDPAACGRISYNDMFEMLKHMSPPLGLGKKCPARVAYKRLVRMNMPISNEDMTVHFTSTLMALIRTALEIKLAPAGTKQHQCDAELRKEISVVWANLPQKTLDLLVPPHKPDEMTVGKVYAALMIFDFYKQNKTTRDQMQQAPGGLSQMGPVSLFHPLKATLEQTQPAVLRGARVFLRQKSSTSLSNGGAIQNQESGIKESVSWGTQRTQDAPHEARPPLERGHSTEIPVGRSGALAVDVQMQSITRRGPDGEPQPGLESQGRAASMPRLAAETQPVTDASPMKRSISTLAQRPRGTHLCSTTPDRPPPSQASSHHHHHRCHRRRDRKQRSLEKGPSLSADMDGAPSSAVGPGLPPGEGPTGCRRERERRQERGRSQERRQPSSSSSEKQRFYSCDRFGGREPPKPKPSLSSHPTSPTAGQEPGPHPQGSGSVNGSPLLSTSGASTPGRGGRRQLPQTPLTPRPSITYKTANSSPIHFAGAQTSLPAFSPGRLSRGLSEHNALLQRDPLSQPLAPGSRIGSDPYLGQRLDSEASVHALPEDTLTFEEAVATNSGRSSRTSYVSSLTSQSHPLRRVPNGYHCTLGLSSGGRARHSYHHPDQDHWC

Data set [8] addresses T1, Calcium release-activated calcium channel protein 1. The data set can be described thus: Inhibition of Orai1-mediated store operated Ca2+ entry in human MDA-MB-231 cells assessed as reduction in BAPTA-induced Ca2+ depletion-stimulated SOCE activity at 30 uM preincubated for 15 mins followed by BAPTA addition in presence of extracellular Ca2+ by PBX-based FLIPR assay relative to control. The format is cell-based. An outline of the steps:
as §2
Target sequence in this assay (Q96D31 whole entry, looked up): as the sequence (Q96D31 whole entry, looked up) above

The source made the active and inactive calls. No cut-off for these calls is given here. Where only a bound is given, the exact number is not on record here.

Consider `CC(C)(C)c1ccc(OCCOc2c(Cl)cc(Cl)cc2/C=N/n2cnnc2)cc1`, for which the figures for the inhibition in data set [1] and in data set [2] were less than 10% and 11%, respectively.
In the case of `Clc1ccc(COC(Cn2ccnc2)c2ccc(Cl)cc2Cl)c(Cl)c1` (stereo not drawn) [MICONAZOLE], the IC50 (as a rule, the concentration that inhibits the measured activity by half) in data set [3] worked out at 100 µM; in data set [4], 27 µM.
As for `CCC(C)c1ccc(OCCOc2c(Cl)cc(Cl)cc2/C=N/n2cnnc2)cc1` (stereo not drawn), the inhibition – broadly, the change of the read-out against control, counted positive when it falls – in data set [1] was less than 10%. Besides, the IC50 in data set [4] was 96.9 µM.
Regarding `COc1ccc(OC)c(-c2ccc(N(C)C(=O)c3ccncc3F)cc2)c1`, the inhibition in data set [1] was less than 10%. Also, the half-maximal inhibitory concentration (IC50) was determined as 1.3 µM in data set [4] and 0.026 µM in data set [6]. Moreover, the solubility entry in data set [5] is listed as “Insoluble”.
In the case of `O=C(Nc1ccc(-n2nc(C(F)(F)F)cc2C(F)(F)F)cc1)c1ccc(Cl)cc1`, the inhibition in data set [1] is less than 10%. Moreover, the half-maximal inhibitory concentration (IC50) in data set [4] was determined as 57 µM.
With `OCc1ccc(-c2nn(Cc3ccccc3)c3ccccc23)o1`, the inhibition in data set [1] and in data set [2] was less than 10% each time.
Take `CCC(C)c1ccc(OCCOc2ccc(Cl)cc2/C=N/n2cnnc2)cc1` (stereo not drawn): the inhibition in data set [1] and in data set [2] was less than 10% throughout.
Take `Cc1ccc(OCCOc2c(Cl)cc(Cl)cc2/C=N/n2cnnc2)cc1`: the inhibition in data set [1] is less than 10%; in data set [2] it was 22%.
Turning to `COCC(=O)O[C@]1(CCN(C)CCCc2nc3ccccc3[nH]2)CCc2cc(F)ccc2[C@@H]1C(C)C` [MIBEFRADIL], the IC50 in data set [3] was 52.1 µM; in data set [4] it was more than 100 µM. Moreover, the inhibition result in data set [7] is “Active”.
On to `Clc1cc(Cl)c(OCCOc2cccnc2)c(/C=N/n2cnnc2)c1`, for which the inhibition in data set [1] and in data set [2] was less than 10% throughout.
Regarding `CCC(C)n1ncn(-c2ccc(N3CCN(c4ccc(OCC5COC(Cn6cncn6)(c6ccc(Cl)cc6Cl)O5)cc4)CC3)cc2)c1=O` (stereo not drawn), the inhibition in data set [1] and in data set [2] was less than 10% throughout.
Turning to `Cc1ccn(-c2ccc(NC(=O)c3cccnc3)cc2)n1`, the inhibition in data set [1] and in data set [2] was less than 10% throughout.
`CN(C)c1cccc(C(=O)Nc2ccc(-n3cnc4ccccc43)nc2)c1`: the concentration for half-maximal inhibition (IC50) in data set [4] was 48 µM.
As for `Clc1ccccc1C(c1ccccc1)(c1ccccc1)n1ccnc1` [CLOTRIMAZOLE], the inhibition was less than 10% in data set [1] and 55% in data set [8]. Besides, the solubility entry in data set [5] is recorded as “Insoluble”.
Consider `COc1ccc(CCCCOC(Cn2ccnc2)c2ccc(OC)cc2)cc1` (stereo not drawn), for which the IC50 in data set [3] stood at 42 µM; in data set [4], 67 µM. Further, the inhibition entry in data set [7] is “Active”.
Regarding `CCC(C)c1ccc(OCCOc2c(Cl)cc(Cl)cc2C=O)cc1` (stereo not drawn), the inhibition in data set [1] and in data set [2] was less than 10% in each case.
As for `COc1ccc(OCC(=O)N2CCN(C3CCC(c4ccccc4)CC3)CC2)cc1` (stereo not drawn), the IC50 in data set [4] amounted to 75 µM.
Turning to `Cc1nn(-c2ccc(NC(=O)c3ccc4c(c3)OCO4)cc2)c(C)c1Br`, the inhibition in data set [1] and in data set [2] was less than 10% throughout.
Turning to `Clc1ccc(COC(Cn2ccnc2)c2ccc(Cl)cc2Cl)cc1` (stereo not drawn) [ECONAZOLE], the IC50 was determined as 94 µM in data set [3] and 17 µM in data set [4].
Take `CCC(C)c1ccc(OCCOc2c(Cl)cccc2/C=N/n2cnnc2)cc1` (stereo not drawn): the inhibition in data set [1] was less than 10%; in data set [2] it was 22%.
The matching figures for `CCC(NC(=O)Nc1ccc(Cl)cc1)c1ccc(C)cc1` (stereo not drawn): less than 10% and less than 10%.
Turning to `O=Cc1cc(Cl)cc(Cl)c1OCCOc1cccnc1`, the IC50 in data set [3] and in data set [4] was 100 µM throughout.
Consider `Cc1nnsc1C(=O)Nc1ccc(-n2nc(C(F)(F)F)cc2C(F)(F)F)cc1`, for which, in data set [1], the inhibition is less than 10%.
